{"source": "ChEMBL document CHEMBL1124394", "about": "“Synthesis and biological evaluation of 14-alkoxymorphinans. 2. (-)-N-(cyclopropylmethyl)-4,14-dimethoxymorphinan-6-one, a selective mu opioid receptor antagonist” (J Med Chem, 1989)", "key": {"[1]": {"target": "Kappa-type opioid receptor (Cavia porcellus) (UniProt P41144)", "sequence (P41144 whole entry)": "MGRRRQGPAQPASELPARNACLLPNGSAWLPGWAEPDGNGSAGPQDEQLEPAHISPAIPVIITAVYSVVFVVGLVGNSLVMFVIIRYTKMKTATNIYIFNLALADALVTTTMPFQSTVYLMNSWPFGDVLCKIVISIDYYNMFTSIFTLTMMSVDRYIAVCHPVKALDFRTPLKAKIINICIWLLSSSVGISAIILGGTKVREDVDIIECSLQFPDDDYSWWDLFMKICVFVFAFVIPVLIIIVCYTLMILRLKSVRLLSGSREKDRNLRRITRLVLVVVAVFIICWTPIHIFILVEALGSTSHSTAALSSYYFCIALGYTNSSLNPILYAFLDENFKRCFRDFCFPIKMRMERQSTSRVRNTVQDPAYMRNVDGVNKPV"}, "Oryctolagus cuniculus [2]": {"system": "Oryctolagus cuniculus", "assay": "Percent change of rate in the respiratory activity was measured in rabbit at the 1 mg/kg dose given intravenously", "type": "functional", "details": "route intravenous", "how_it_was_run": "(§1)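 Rabbits were dosed iv in saline (1.5 mL/kg); 1 N HCl was sometimes added to dissolve the compound. Percent change (±SE) in respiratory volume and rate was recorded.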"}, "[3]": {"target": "Mu-type opioid receptor (Cavia porcellus) (UniProt P97266)", "sequence (P97266 whole entry)": "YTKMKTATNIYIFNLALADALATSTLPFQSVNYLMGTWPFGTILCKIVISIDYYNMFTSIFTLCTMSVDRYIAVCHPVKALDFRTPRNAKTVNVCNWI"}, "[4]": {"target": "Mu-type opioid receptor (Mus musculus) (UniProt P42866)", "sequence (P42866 whole entry)": "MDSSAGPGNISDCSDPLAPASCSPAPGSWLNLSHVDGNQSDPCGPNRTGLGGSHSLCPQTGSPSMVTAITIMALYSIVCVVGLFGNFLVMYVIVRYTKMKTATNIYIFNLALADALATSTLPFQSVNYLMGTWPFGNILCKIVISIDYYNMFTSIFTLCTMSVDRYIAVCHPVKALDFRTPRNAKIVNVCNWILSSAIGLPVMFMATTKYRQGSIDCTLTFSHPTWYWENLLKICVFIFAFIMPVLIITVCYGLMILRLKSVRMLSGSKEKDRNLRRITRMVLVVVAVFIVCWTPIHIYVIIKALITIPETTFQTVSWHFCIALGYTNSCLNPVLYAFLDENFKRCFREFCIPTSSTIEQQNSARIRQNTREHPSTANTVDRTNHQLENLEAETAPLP", "details": "Vas deferens"}, "[5]": {"target": "Delta-type opioid receptor (Rattus norvegicus) (UniProt P33533)", "sequence (P33533 whole entry)": "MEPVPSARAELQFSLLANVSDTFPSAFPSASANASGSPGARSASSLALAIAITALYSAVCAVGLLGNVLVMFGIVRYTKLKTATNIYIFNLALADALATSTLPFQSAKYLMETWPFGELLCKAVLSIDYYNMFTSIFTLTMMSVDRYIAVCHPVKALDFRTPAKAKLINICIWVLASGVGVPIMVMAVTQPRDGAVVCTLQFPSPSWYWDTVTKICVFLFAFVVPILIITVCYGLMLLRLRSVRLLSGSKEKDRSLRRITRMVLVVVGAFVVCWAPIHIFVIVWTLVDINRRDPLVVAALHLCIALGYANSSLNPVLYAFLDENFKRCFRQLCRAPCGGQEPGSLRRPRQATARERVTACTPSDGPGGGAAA", "details": "Vas deferens"}, "[6]": {"target": "Kappa-type opioid receptor (Mus musculus) (UniProt P33534)", "sequence (P33534 whole entry)": "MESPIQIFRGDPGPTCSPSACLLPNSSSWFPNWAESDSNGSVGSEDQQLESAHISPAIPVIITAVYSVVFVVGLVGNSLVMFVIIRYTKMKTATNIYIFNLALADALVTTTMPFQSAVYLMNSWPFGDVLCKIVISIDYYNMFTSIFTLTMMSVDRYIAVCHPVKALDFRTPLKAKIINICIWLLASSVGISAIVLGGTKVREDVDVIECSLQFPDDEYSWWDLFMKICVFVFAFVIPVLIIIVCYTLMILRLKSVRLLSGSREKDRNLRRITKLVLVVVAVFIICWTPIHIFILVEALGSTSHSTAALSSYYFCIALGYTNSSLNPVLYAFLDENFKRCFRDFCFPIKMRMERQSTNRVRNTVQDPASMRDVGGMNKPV", "details": "Vas deferens"}, "[7]": {"target": "Mu-type opioid receptor (Rattus norvegicus) (UniProt P33535)", "sequence (P33535 whole entry)": "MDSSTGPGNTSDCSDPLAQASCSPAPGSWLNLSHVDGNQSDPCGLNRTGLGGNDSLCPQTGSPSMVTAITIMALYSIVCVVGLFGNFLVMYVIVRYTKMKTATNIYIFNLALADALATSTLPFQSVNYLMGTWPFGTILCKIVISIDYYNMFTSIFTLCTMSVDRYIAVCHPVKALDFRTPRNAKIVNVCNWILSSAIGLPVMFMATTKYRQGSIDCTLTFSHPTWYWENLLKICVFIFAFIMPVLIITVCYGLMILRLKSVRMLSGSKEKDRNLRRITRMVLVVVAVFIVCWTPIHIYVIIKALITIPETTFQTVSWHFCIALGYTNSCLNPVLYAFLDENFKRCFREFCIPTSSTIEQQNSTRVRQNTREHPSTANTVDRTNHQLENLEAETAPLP", "details": "Vas deferens"}, "Oryctolagus cuniculus [8]": {"system": "Oryctolagus cuniculus", "assay": "Percent change of volume in the respiratory activity was measured in rabbit at the 1 mg/kg dose given intravenously", "type": "functional", "details": "route intravenous", "how_it_was_run": "as §1"}, "[9]": {"target": "Delta-type opioid receptor (Mus musculus) (UniProt P32300)", "sequence (P32300 whole entry)": "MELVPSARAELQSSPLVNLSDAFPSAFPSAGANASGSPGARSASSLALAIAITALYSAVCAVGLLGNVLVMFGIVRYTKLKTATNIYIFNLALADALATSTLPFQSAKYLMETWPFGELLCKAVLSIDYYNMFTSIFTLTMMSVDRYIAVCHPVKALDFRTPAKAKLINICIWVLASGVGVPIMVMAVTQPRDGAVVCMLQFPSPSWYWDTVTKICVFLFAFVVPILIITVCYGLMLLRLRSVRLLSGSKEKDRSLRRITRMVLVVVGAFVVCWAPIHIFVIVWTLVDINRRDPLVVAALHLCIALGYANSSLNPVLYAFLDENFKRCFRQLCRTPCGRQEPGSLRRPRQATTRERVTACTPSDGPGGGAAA", "details": "Vas deferens"}, "Opioid receptor": {"target": "Opioid receptor (Rattus norvegicus, UniProt P33533+P34975+P33535)", "assay": "Inhibition of [3H]naloxone binding to opioid receptor in presence of NaCl", "type": "protein assay", "how_it_was_run": "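Rat (male F1-albino, 140–180 g) whole brain minus cerebellum, homogenised in ice-cold 50 mmol/L Tris-HCl pH 7.4 with NaCl, centrifuged 18000g 10 min and rehomogenised. Nonspecific binding defined with 1 μmol/L levallorphan. Competitor tested at ≥5 concentrations in duplicate, two independent runs. IC50 taken graphically or from a least-squares sigmoid fit.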"}, "Oryctolagus cuniculus [10]": {"system": "Oryctolagus cuniculus", "assay": "Percent change of volume in the respiratory activity was measured in rabbit at the 0.1 mg/kg dose given intravenously", "type": "functional", "details": "route intravenous", "how_it_was_run": "as §1"}, "Mus musculus [11]": {"system": "Mus musculus", "assay": "Percent reduction of analgesia induced by U-50,488 at 15 mg/kg after sc administration was measured in mice", "type": "functional", "details": "route subcutaneous", "how_it_was_run": "(§2)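 Mice received the opioid agonist sc (morphine 10 mg/kg or U-50,488 15 mg/kg), then the test compound sc 20 min later in saline (10 mL/kg). Writhing was then induced with acetic acid. Read-out was percent reduction of agonist-induced analgesia.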"}, "Oryctolagus cuniculus [12]": {"system": "Oryctolagus cuniculus", "assay": "Percent change of rate in the respiratory activity was measured in rabbit at the 0.1 mg/kg dose given intravenously", "type": "functional", "details": "route intravenous", "how_it_was_run": "as §1"}, "Mus musculus [13]": {"system": "Mus musculus", "assay": "Percent reduction of analgesia induced by morphine at 10 mg/kg after sc administration was measured in mice", "type": "functional", "details": "route subcutaneous", "how_it_was_run": "as §2"}, "Oryctolagus cuniculus [14]": {"system": "Oryctolagus cuniculus", "assay": "Percent change of rate in the respiratory activity was measured in rabbit at 0.1 mg/kg dose given intravenously", "type": "functional", "details": "route intravenous", "how_it_was_run": "as §1"}}, "note": "“And” between values parts separate entries of the source, which are not always exact repeats. Equal values may be shown once.", "data": [{"compound": "COc1cccc2c1[C@]13CCN(CC4CC4)[C@H](C2)[C@]1(OC)CCC(=O)C3", "note": "[CYPRODIME]", "values": [{"measurement": "Ke", "setting": "[1]", "value": 1160, "unit": "nM"}, {"measurement": "Rate change", "setting": "Oryctolagus cuniculus [2]", "value": -6.9, "unit": "%"}, {"measurement": "Ke", "setting": "[3]", "value": 31, "unit": "nM"}, {"measurement": "Ke", "setting": "[4]", "value": 55.4, "unit": "nM"}, {"measurement": "Ke", "setting": "[5]", "value": 4.56, "unit": "µM"}, {"measurement": "Ke", "setting": "[6]", "value": 1550, "unit": "nM"}, {"measurement": "Ke", "setting": "[7]", "value": 61.6, "unit": "nM"}, {"measurement": "Volume change", "setting": "Oryctolagus cuniculus [8]", "value": 21, "unit": "%"}, {"measurement": "Ke", "setting": "[9]", "value": 6.11, "unit": "µM"}]}, {"compound": "C=CCN1CC[C@]23CCCC[C@H]2[C@H]1Cc1ccc(O)cc13", "note": "[LEVALLORPHAN]", "values": [{"measurement": "IC50", "setting": "Opioid receptor", "value": "1.1 nM and 0.54 nM"}]}, {"compound": "C=CCN1CC[C@]23c4c5ccc(O)c4O[C@H]2C(=O)CC[C@@]3(O)[C@H]1C5", "note": "[NALOXONE]", "values": [{"measurement": "Volume change", "setting": "Oryctolagus cuniculus [10]", "value": 23, "unit": "%"}, {"measurement": "Reduction", "setting": "Mus musculus [11]", "value": 83, "unit": "%"}, {"measurement": "Rate change", "setting": "Oryctolagus cuniculus [12]", "value": 7.3, "unit": "%"}, {"measurement": "Reduction", "setting": "Mus musculus [13]", "value": 87, "unit": "%"}]}, {"compound": "O=C1CC[C@@]2(O)[C@H]3Cc4ccc(O)c5c4[C@@]2(CCN3CC2CC2)[C@H]1O5", "note": "[NALTREXONE]", "values": [{"measurement": "Reduction", "setting": "Mus musculus [11]", "value": 19, "unit": "%"}, {"measurement": "Rate change", "setting": "Oryctolagus cuniculus [14]", "value": 7.5, "unit": "%"}, {"measurement": "Reduction", "setting": "Mus musculus [13]", "value": 94, "unit": "%"}]}]}
